Assay results as given in ChEMBL document CHEMBL4346670, “Discovery of Novel Janus Kinase (JAK) and Histone Deacetylase (HDAC) Dual Inhibitors for the Treatment of Hematological Malignancies” (J Med Chem, 2019).

Tests used:
[1] = molecular target: Cyclin-dependent kinase 6 (Homo sapiens) (UniProt Q00534); assay: Inhibition of recombinant human CDK6 at 20 nM using Ulight-CFFKNIVTPRTPPPSQGK-amide as substrate measured after 60 mins by LANCE assay relative to control
In short: (§1)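 Single-concentration screen within an 85-kinase panel run by a contract lab, with each compound tested at 20 nM and 200 nM. Human recombinant enzymes were used. Activity was quantified as phosphorylation of a peptide substrate read by LANCE time-resolved detection, and inhibition was expressed relative to control, using the same format as the JAK assay.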

[2] = Half life in rat liver microsomes at 1 uM in presence of NADPH cofactor for phase 1 metabolism and measured upto 60 mins by LC-MS/MS analysis; format: ADME, Microsome
In short: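 Liver microsomes (rat or human) incubated with compound at 37 °C, with NADPH for phase I or UDPGA for phase II. Reactions stopped in acetonitrile at set time points, vortexed 5 min, stored at -80 °C. Parent remaining in supernatant measured by LC-MS/MS. t1/2 = -0.693/k, with k the slope of ln fraction remaining versus time.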

[3] = molecular target: Vascular endothelial growth factor receptor 1 (Homo sapiens) (UniProt P17948); assay: Inhibition of recombinant human FLT1 at 200 nM using Ulight-TK peptide as substrate measured after 15 mins by LANCE method relative to control; in short: as §1
Chain of Vascular endothelial growth factor receptor 1 (Homo sapiens) (P17948 whole entry): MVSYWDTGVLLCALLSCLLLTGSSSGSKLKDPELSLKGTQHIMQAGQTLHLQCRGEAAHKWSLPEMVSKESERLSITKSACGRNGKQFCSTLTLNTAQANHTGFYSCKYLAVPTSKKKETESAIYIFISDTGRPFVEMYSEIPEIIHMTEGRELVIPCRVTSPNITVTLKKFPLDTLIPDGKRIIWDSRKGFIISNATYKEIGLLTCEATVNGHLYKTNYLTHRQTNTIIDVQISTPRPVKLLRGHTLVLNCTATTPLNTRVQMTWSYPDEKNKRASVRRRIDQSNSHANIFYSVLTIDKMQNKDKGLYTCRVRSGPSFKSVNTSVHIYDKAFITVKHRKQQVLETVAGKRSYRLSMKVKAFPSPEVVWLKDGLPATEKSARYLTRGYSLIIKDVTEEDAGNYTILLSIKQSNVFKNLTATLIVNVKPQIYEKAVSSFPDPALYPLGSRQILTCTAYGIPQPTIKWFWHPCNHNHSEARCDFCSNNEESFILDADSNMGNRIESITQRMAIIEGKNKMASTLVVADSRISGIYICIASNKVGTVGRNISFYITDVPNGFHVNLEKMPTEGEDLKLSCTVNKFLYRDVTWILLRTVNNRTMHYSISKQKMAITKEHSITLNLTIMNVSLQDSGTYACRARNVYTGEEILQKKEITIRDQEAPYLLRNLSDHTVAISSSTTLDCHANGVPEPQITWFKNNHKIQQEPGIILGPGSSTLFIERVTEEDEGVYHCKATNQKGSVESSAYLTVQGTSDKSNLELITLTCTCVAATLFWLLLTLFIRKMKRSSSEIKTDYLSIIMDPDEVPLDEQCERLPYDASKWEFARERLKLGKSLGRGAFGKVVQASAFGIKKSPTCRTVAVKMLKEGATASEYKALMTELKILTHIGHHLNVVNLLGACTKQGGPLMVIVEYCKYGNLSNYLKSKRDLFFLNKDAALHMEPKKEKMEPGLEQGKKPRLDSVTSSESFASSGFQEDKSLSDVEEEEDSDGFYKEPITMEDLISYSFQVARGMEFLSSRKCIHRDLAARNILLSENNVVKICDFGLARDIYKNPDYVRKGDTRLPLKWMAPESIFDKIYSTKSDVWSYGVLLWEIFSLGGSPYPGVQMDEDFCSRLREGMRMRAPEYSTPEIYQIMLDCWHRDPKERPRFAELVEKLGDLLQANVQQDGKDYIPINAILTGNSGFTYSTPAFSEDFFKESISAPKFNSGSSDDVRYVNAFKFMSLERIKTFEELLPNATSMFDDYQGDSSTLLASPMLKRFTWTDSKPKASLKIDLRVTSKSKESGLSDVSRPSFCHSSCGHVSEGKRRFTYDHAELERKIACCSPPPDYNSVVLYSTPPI

Chain of Cyclin-dependent kinase 6 (Homo sapiens) (Q00534 whole entry): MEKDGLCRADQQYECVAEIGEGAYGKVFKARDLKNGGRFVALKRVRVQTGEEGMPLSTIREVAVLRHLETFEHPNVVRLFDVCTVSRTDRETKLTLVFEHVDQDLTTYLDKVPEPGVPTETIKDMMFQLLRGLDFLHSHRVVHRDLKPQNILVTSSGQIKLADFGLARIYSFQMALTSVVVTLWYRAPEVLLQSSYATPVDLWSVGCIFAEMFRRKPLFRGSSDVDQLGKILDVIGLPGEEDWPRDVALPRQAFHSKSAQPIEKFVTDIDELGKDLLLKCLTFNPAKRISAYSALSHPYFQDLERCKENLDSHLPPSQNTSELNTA

O=C(CCCCCn1cc(Nc2ncc(Cl)c(Nc3ccc(Cl)cc3)n2)cn1)NO
inhibition [1]: 10%
half-life at 1 µM [2]: 14.6 min
inhibition [3]: 61%
